Source: PubChem
Compounds with a hit are over-represented: about 1.3% of the library has one in this group of screens.
PME-1 inh: PME-1 inhibitors via competitive probe labeling, primary screen, biochemical, fluorescence polarization, FP-Rh probe, HTS | actives 0.53% (n = 320,000) | recombinant PME-1 | inhibition, % at 5.9 µM | Protein phosphatase methylesterase 1 (Homo sapiens), Q9Y570;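 active = inhibition above the campaign mean of all compounds plus 3 SD, cut at about 26% in these data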;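 note: competitive labeling of PME-1 active site by serine hydrolase directed probe; inhibitors block probe labeling so polarization falls and inhibition rises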
Target sequence (Q9Y570 whole entry, looked up): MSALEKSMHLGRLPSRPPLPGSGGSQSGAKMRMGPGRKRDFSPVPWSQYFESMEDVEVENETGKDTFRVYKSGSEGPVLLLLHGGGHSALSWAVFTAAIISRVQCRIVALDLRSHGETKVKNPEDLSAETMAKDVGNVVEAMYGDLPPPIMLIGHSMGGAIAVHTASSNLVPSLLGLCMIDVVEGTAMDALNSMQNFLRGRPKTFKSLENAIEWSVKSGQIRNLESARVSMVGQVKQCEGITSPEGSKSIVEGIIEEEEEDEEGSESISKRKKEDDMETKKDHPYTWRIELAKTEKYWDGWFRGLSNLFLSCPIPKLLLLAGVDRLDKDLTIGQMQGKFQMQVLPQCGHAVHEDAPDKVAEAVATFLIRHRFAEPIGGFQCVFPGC
RBBP9 inh: human RBBP9 inhibitors, primary screen, biochemical, fluorescence polarization, FP-Rh probe, HTS. actives 0.2% (n = 220,000). AID 1515, 2009. inhibition, % at 7.94 µM. recombinant RBBP9. Serine hydrolase RBBP9 (Homo sapiens), O75884;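 active = inhibition above the campaign mean of all tested compounds plus 3 SD, cut at about 14% in these data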
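system = RBBP9 protein | input = RBBP9 at 2.5 µM in dispensed solution, before mixing | measured by = fluorescence polarization (mP), excitation 525 nm, emission 598 nm | incubation = enzyme-compound preincubation 30 min, then probe labeling 45 min, 25 °C | buffer or medium = Tris-NaCl-Pluronic buffer, pH 8.0 | compound = single dose 7.94 µM | also added = FP-Rh probe, 375 nM dispensing solution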
Fam108B inh: mouse Fam108B serine hydrolase inhibitors, primary screen, counter-screen for RBBP9 inhibitor project, biochemical, fluorescence polarization; recombinant Fam108B, FP-Rh probe fluorescence polarization; inhibition, % at 9.51 µM; actives 0.33% (n = 300,000);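 active = inhibition above the screen mean inhibition plus 3 SD, computed separately per campaign, cut at about 18% in these data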;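 note: inhibitors lower polarization as less probe binds the enzyme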
LYPLA2 counter: LYPLA2 inhibitors, primary screen, counter-screen for PME1 inhibitor project, biochemical, fluorescence polarization, FP-Rh probe ABPP; Acyl-protein thioesterase 2 (Homo sapiens), O95372; recombinant LYPLA2; inhibition, % at 5.9 µM; actives 0.38% (n = 320,000); AID 2177, 2009;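 active = inhibition above the screen-wide mean plus 3 SD, limit set per campaign, cut at about 26% in these data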
LYPLA1 inh: LYPLA1 inhibitors, primary screen, counter-screen for PME1 inhibitor project, biochemical, fluorescence polarization, FP-Rh probe ABPP; Acyl-protein thioesterase 1 (Homo sapiens), O75608; recombinant LYPLA1; inhibition, % at 5.9 µM; actives 0.16% (n = 320,000);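 active = inhibition above the mean of all tested compounds plus 3 SD, set per campaign, cut at about 14% in these data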;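 note: inhibitors block serine hydrolase probe labeling of LYPLA1 so polarization falls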
Target sequence (O75608 whole entry, looked up): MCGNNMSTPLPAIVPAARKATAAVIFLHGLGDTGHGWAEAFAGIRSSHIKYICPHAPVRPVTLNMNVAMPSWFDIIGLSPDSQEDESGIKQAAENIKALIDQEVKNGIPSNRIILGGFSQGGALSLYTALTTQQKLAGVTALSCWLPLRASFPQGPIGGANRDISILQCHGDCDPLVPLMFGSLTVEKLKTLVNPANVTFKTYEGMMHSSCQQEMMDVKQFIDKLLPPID
PAD4 FP inh: human PAD4 inhibitors, primary screen, biochemical, fluorescence polarization, 1536-well format. Protein-arginine deiminase type-4 (Homo sapiens), Q9UM07. recombinant PAD4, RCA probe fluorescence polarization. inhibition, % at 6.36 µM. actives 0.41% (n = 330,000). AID 485272, 2010;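 active = percent inhibition above a cutoff equal to the mean of all tested compounds plus 3 SD, cut at about 15% in these data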
Fam108b inh conf: mouse Fam108b serine hydrolase inhibitors, confirmation, counter-screen for RBBP9 inhibitor project, biochemical, fluorescence polarization, triplicate; actives 44% (n = 930); shares compounds with Fam108B inh; inhibition, % at 9.51 µM; AID 1978, 2009; recombinant Fam108b, FP-Rh probe fluorescence polarization;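 active = inhibition above a limit from the primary screen, the mean over all compounds plus 3 SD, cut at about 19% in these data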;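 note: inhibitors free the probe so polarization falls as inhibition rises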
Fam108b ABPP HTS: inhibition of mouse Fam108b by HTS hits, late-stage follow-up, biochemical, gel-based ABPP, soluble recombinant form | inhibition, % at 20 µM | AID 588649, 2011 | fluorophosphonate probe | actives 44% (n = 260) | shares compounds with Fam108B inh; in the data active = inhibition above about 40%
A number is an active result; 0 = inactive; - = not tested or not shown; + = active, no number.

SMILES	PME-1 inh	RBBP9 inh	Fam108B inh	LYPLA2 counter	LYPLA1 inh	PAD4 FP inh	Fam108b inh conf	others
Cc1ccc(NC(=O)CC(=O)c2ccc([N+](=O)[O-])cc2)cc1S(=O)(=O)Nc1cccc(Cl)c1	0	0	25	0	0	0	0
Cc1ccc(N2C(=O)C3C4CCC(O4)C3C2=O)c(OC(F)F)c1 (stereo not drawn)	0	-	-	0	0	0	-
COC(=O)c1cc(-c2ccccc2)n(CC(=O)O)c1C	0	0	0	0	0	0	-
COc1ccc(NC(=O)Cc2nnc(SCC(=O)NC3CCCCC3C)n2C)cc1 (stereo not drawn)	0	-	0	0	0	0	-
CCOc1ccc(-c2nc(CSCC(=O)NCc3ccco3)c(C)o2)cc1	0	0	0	0	0	0	-
O=C(O)C1Nc2ccc(Br)cc2C2C=CCC12 (stereo not drawn)	0	-	55	0	0	0	35	Fam108b ABPP HTS=40
COC(=O)c1ccc(NC(=O)CSc2ccc(-c3ccccn3)nn2)cc1	0	-	0	0	0	0	-
COc1ccccc1Oc1c(C)oc2c(CN3CCN(CCO)CC3)c(O)ccc2c1=O	40.9	0	46.9	45.6	54.9	90.3	0
COc1ccc(-c2cc(-c3ccc(OC)c(OC)c3)n[nH]2)c(O)c1	0	0	20	0	0	0	0
O=C(O)c1ccccc1-c1ccc(/C=C/c2cc(C(F)(F)F)[nH]c(=O)n2)o1	-	0	-	-	-	-	-
CC(=O)c1c(C)oc2ccc(NS(=O)(=O)c3ccc(O)c(C(=O)O)c3)cc12	0	0	0	0	0	0	-
O=C1c2ccccc2C2=Nc3ccccc3SC(c3cccc(F)c3)C12 (stereo not drawn)	0	0	21.9	0	0	0	0
Fc1ccc(/C=C\c2nccc3c2[nH]c2ccccc23)cc1	0	0	19	0	0	0	0
CN(C)c1ccc(-c2noc(C3CCN(S(=O)(=O)c4cccc(Cl)c4)CC3)n2)cc1	0	0	0	0	0	0	-
COc1ccc(OC)c(NC(=O)CN(Cc2ccc(F)cc2)C2CCCCC2)c1	0	-	0	0	0	0	-
CC(=O)OCC(OC(C)=O)C(OC(C)=O)C(OC(C)=O)C(=O)Nc1cccc(C)c1 (stereo not drawn)	0	0	0	0	0	0	-
COc1ccc(/C=C2\SC(=S)N(CC(=O)OCC(=O)Nc3cc(Cl)cc(Cl)c3)C2=O)cc1	0	0	26.6	0	0	0	77.8	Fam108b ABPP HTS=85.0
COc1ccc(S(=O)(=O)Nc2ccccc2C(=O)Nc2nc(-c3ccc(F)cc3)cs2)cc1OC	0	0	0	0	0	0	-
Cc1ccc(NS(=O)(=O)c2ccc(N3CCN(c4ccc(O)cc4)CC3)c([N+](=O)[O-])c2)c(C)c1	0	0	21	0	0	0	0
Cc1cc(C)c(C2=CC(=O)C[C@H](c3ccc4c(c3)OCO4)C2)c(C)c1	0	-	-	0	0	0	-
CCC(=O)NC(=S)Nc1ccc(NC(=O)c2ccc([N+](=O)[O-])cc2Cl)cc1	0	0	34.2	0	0	0	0
O=[N+]([O-])c1cc([N+](=O)[O-])c2c(=Nc3ccccc3)n(-c3ccccc3)n(O)c2c1	0	0	19.0	0	0	0	26.7
CCOC(=O)c1ccc(Nc2cc(C)nc(-c3ccccc3)n2)cc1	0	-	18.4	0	0	0	0
COc1ccccc1NS(=O)(=O)c1cc(NC(=O)Nc2ccc(Cl)cc2Cl)ccc1N1CCCCC1	0	0	0	0	0	0	-
Nc1ccc(S(=O)(=O)N2CCCC2)cc1Cl	0	0	0	0	0	0	-
SMILES	PME-1 inh	RBBP9 inh	Fam108B inh	LYPLA2 counter	LYPLA1 inh	PAD4 FP inh	Fam108b inh conf	others
CCCn1nnnc1NCc1cccc(Cl)c1	0	-	0	0	0	0	-
COc1ccc(Nc2nc(C(F)(F)F)nc(C)c2C#N)cc1	0	0	0	0	0	0	-
O=[N+]([O-])c1cc(Br)c(O)c(/C=N/Nc2nnnn2-c2cccc3ccccc23)c1	49	0	40	0	0	0	54
Cc1ccc(C(=O)CSc2nnc(CNc3nc(-c4ccccc4)cs3)n2C)cc1	0	0	0	0	0	0	-
CCOCc1cnc(C)nc1NCC(=O)c1c(C)[nH]c2ccccc12	0	0	57	0	0	0	0
S=c1[nH]nc(Cc2noc3ccccc23)n1-c1ccccc1	0	0	0	0	0	0	-
O=C(N/N=C/c1cc([N+](=O)[O-])cc(Br)c1O)C12CC3CCC(CC(C3)C1)C2	0	0	0	0	0	0	-
c1coc(-c2nnc(-c3ccco3)nn2)c1	0	-	22	0	0	0	0
Cc1oc2c(c1C(=O)c1ccccc1)C(=O)C(=O)c1ccccc1-2	28.6	0	55.0	0	0	74.0	35.2	Fam108b ABPP HTS=0
COc1ccc2[nH]c3c(N4CCc5ccccc5C4)ncnc3c2c1	29.8	0	18.9	0	0	0	0
COc1ccc(NC(=O)c2cccc(N3C(=O)c4ccc(C(=O)Nc5ccc(OC)c(O)c5)cc4C3=O)c2)cc1O	0	-	21.0	0	0	0	25.7
NCc1cccc(CNc2ccc([N+](=O)[O-])cc2C(N)=O)c1	0	-	0	0	0	0	-
COc1ccc(-c2nc(-c3cccs3)c(-c3cccs3)[nH]2)cc1O	47.4	0	29.9	0	0	0	0
COc1cccc(/C=N/NC(=O)c2[nH]c(C)c(C(=O)N/N=C/c3cccc(OC)c3O)c2C)c1O	35	0	39	0	0	0	60
O=C(Nc1ccc(N2CCN(C(=O)c3ccco3)CC2)cc1)c1ccc(Br)cc1	0	-	0	0	0	0	-
O=C(NN=C1CCN(Cc2ccccc2)CC1)c1cc2ccccc2cc1O	29	0	34	0	0	0	0
O=C(Nc1cccc(-c2csc(Nc3ccc(Cl)cc3)n2)c1)c1cccc(C(F)(F)F)c1	0	-	26.8	0	0	0	0
Cc1[nH]c2c(ccc3ccccc32)c1C1C(CCN)C1(C)C (stereo not drawn)	0	0	0	0	0	0	-
CCOc1ccc(C2Nc3cccc4cccc(c34)N2)cc1OC	0	0	25	0	0	0	0
O=C(Nc1cccc(C(F)(F)F)c1)Nc1ccc(N2CCCC2)c(S(=O)(=O)Nc2ccccc2Cl)c1	0	0	35	0	0	0	32	Fam108b ABPP HTS=95
CCOc1cc(C2Nc3cccc4cccc(c34)N2)ccc1O	0	0	63	0	0	0	24
CCN(CC)c1ccc(NC(=O)c2cc3c(OC)cccc3[nH]2)cc1	0	-	21	0	0	0	0
